Data set [1] relates to Staphylococcus aureus. In words: Antibacterial activity against methicillin-resistant Staphylococcus aureus COL. Format: functional.
Data set [2] deals with Staphylococcus aureus. In words: Antibacterial activity against methicillin-resistant Staphylococcus aureus COL infected New Zealand White rabbit aortic valve endocarditis model assessed as decrease in bacterial colony forming unit in kidney at 18 mg/kg, iv dosed every 24 hrs for 4 days (reference value: 4.4 +/- 1.0 log10CFU per gram tissue). Format: functional.
In data set [3] the test system is Staphylococcus aureus. The experiment in a line: Antibacterial activity against methicillin-resistant Staphylococcus aureus COL infected New Zealand White rabbit aortic valve endocarditis model assessed as decrease in bacterial colony forming unit in spleen at 18 mg/kg, iv dosed every 24 hrs for 4 days (reference value: 5.1 +/- 0.9 log10CFU per gram tissue). Format: functional.

Data set [4] concerns Staphylococcus aureus. In words: Antibacterial activity against methicillin-resistant Staphylococcus aureus COL infected New Zealand White rabbit aortic valve endocarditis model assessed as decrease in bacterial colony forming unit in vegetation at 18 mg/kg, iv dosed every 24 hrs for 4 days (reference value: 8.4 +/- 0.7 log10CFU per gram tissue). Format: functional.
The subject of data set [5] is Staphylococcus aureus. The experiment in a line: Antibacterial activity against methicillin-resistant Staphylococcus aureus COL infected New Zealand White rabbit aortic valve endocarditis model assessed as decrease in bacterial colony forming unit in kidney at 25 mg/kg, im dosed every 8 hrs for 4 days (reference value: 4.4 +/- 1.0 log10CFU per gram tissue). Format: functional. As to conditions: route intramuscular.

Data set [6] concerns Staphylococcus aureus. In words: Antibacterial activity against methicillin-resistant Staphylococcus aureus COL infected New Zealand White rabbit aortic valve endocarditis model assessed as decrease in bacterial colony forming unit in spleen at 25 mg/kg, im dosed every 8 hrs for 4 days (reference value: 5.1 +/- 0.9 log10CFU per gram tissue). The data set is classed as functional. As to conditions: route intramuscular.

Data set [7] relates to Staphylococcus aureus. The experiment in a line: Antibacterial activity against methicillin-resistant Staphylococcus aureus COL infected New Zealand White rabbit aortic valve endocarditis model assessed as decrease in bacterial colony forming unit in vegetation at 25 mg/kg, im dosed every 8 hrs for 4 days (reference value: 8.4 +/- 0.7 log10CFU per gram tissue). Format: functional. Particulars: route intramuscular.

Data set [8] deals with Oryctolagus cuniculus. In words: Plasma concentration in Staphylococcus aureus COL infected New Zealand White rabbit aortic valve endocarditis model at 25 mg/kg, im dosed every 8 hrs for 4 days. Also on record: dose 25 mg/kg, route intramuscular. Particulars: in vivo. The data set is classed as ADME, organism-based. The method in brief:
(§1)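 Rabbits with catheter-induced aortic valve endocarditis received about 1.5 × 10^7 CFU COL iv in 1 ml 0.9% saline 48 h after catheter placement. Dosing started 16–18 h post-infection. Plasma was sampled 1 h post-dose from at least three rabbits per group and assayed by HPLC against plasma standard curves. Each value is the mean of two determinations; detection limit ≤0.5 μg/ml.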

Data set [9] relates to Staphylococcus aureus. The experiment in a line: Antibacterial activity against methicillin-resistant Staphylococcus aureus COL infected New Zealand White rabbit aortic valve endocarditis model assessed as decrease in bacterial colony forming unit in spleen at 30 mg/kg, iv dosed every 12 hrs for 4 days (reference value: 5.1 +/- 0.9 log10CFU per gram tissue). Format: functional.

The test system of data set [10] is Staphylococcus aureus. The experiment in a line: Antibacterial activity against methicillin-resistant Staphylococcus aureus COL infected New Zealand White rabbit aortic valve endocarditis model assessed as decrease in bacterial colony forming unit in vegetation at 30 mg/kg, iv dosed every 12 hrs for 4 days (reference value: 8.4 +/- 0.7 log10CFU per gram tissue). Format: functional.

The subject of data set [11] is Staphylococcus aureus. In words: Antibacterial activity against methicillin-resistant Staphylococcus aureus COL infected New Zealand White rabbit aortic valve endocarditis model assessed as decrease in bacterial colony forming unit in kidney at 30 mg/kg, iv dosed every 12 hrs for 4 days (reference value: 4.4 +/- 1.0 log10CFU per gram tissue). Format: functional.
Data set [12] has as its system Oryctolagus cuniculus. In words: Plasma concentration in Staphylococcus aureus COL infected New Zealand White rabbit aortic valve endocarditis model at 30 mg/kg, iv dosed every 12 hrs for 4 days. The data set is classed as ADME, organism-based. Also on record: dose 30 mg/kg, route intravenous. Particulars: in vivo. The procedure, abridged: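 Plasma was drawn 1 h after dosing from at least 3 rabbits and assayed by HPLC. Each value averages two determinations, read from plasma standard curves. The detection limit was ≤0.5 μg/ml.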

Data set [13] can be described thus: Half life in Staphylococcus aureus COL infected New Zealand White rabbit aortic valve endocarditis model at 30 mg/kg, iv dosed every 12 hrs for 4 days. Format: ADME, organism-based, Oryctolagus cuniculus. Also on record: dose 30 mg/kg, route intravenous. Particulars: in vivo.
The test system of data set [14] is Staphylococcus aureus. In words: Antibacterial activity against methicillin-resistant Staphylococcus aureus COL infected New Zealand White rabbit aortic valve endocarditis model assessed as decrease in bacterial colony forming unit in vegetation at 75 mg/kg, sc dosed every 8 hrs for 4 days (reference value: 8.4 +/- 0.7 log10CFU per gram tissue). Format: functional. As to conditions: route subcutaneous.

In data set [15] the test system is Staphylococcus aureus. In words: Antibacterial activity against methicillin-resistant Staphylococcus aureus COL infected New Zealand White rabbit aortic valve endocarditis model assessed as decrease in bacterial colony forming unit in spleen at 75 mg/kg, sc dosed every 8 hrs for 4 days (reference value: 5.1 +/- 0.9 log10CFU per gram tissue). As to conditions: route subcutaneous. The data set is classed as functional.

The test system of data set [16] is Staphylococcus aureus. The experiment in a line: Antibacterial activity against methicillin-resistant Staphylococcus aureus COL infected New Zealand White rabbit aortic valve endocarditis model assessed as decrease in bacterial colony forming unit in kidney at 75 mg/kg, sc dosed every 8 hrs for 4 days (reference value: 4.4 +/- 1.0 log10CFU per gram tissue). Format: functional. As to conditions: route subcutaneous.

The test system of data set [17] is Oryctolagus cuniculus. In words: Plasma concentration in Staphylococcus aureus COL infected New Zealand White rabbit aortic valve endocarditis model at 75 mg/kg, sc dosed every 8 hrs for 4 days. Format: ADME, organism-based. Also on record: dose 75 mg/kg, route subcutaneous. As to conditions: in vivo. The procedure, abridged: as §1

≈ marks a conversion by molar mass, not a printed value.

In turn, `CCOc1ccc2ccccc2c1C(=O)N[C@@H]1C(=O)N2[C@@H]1SC(C)(C)[C@@H]2C(=O)O` [NAFCILLIN] showed an MIC in the data set on Staphylococcus aureus [1] of 256 µg/mL (≈ 618 µM).
`CCCCCCCCCC(=O)N[C@@H](Cc1c[nH]c2ccccc12)C(=O)N[C@H](CC(N)=O)C(=O)N[C@@H](CC(=O)O)C(=O)N[C@@H]1C(=O)NCC(=O)N[C@@H](CCCN)C(=O)N[C@@H](CC(=O)O)C(=O)N[C@H](C)C(=O)N[C@@H](CC(=O)O)C(=O)NCC(=O)N[C@H](CO)C(=O)N[C@@H]([C@H](C)CC(=O)O)C(=O)N[C@@H](CC(=O)c2ccccc2N)C(=O)O[C@@H]1C`: the results for the log10CFU/g with Staphylococcus aureus [2], with Staphylococcus aureus [3] and with Staphylococcus aureus [4] were 2.6, 2.3 and 3.6, respectively.
Take `Nc1nc(/C(=N/O)C(=O)N[C@@H]2C(=O)N3C(C(=O)O)=C(/C=C4\CCN([C@@H]5CCNC5)C4=O)CS[C@H]23)ns1` [CEFTOBIPROLE]: the log10CFU/g is listed as 1.7 with Staphylococcus aureus [5], 1.8 with Staphylococcus aureus [6] and 2.1 in the data set on Staphylococcus aureus [7]. Besides, the Cp with Oryctolagus cuniculus [8] is 14400 ng/mL.
Turning to `CN[C@H](CC(C)C)C(=O)N[C@H]1C(=O)N[C@@H](CC(N)=O)C(=O)N[C@H]2C(=O)N[C@H]3C(=O)N[C@H](C(=O)N[C@H](C(=O)O)c4cc(O)cc(O)c4-c4cc3ccc4O)[C@H](O)c3ccc(c(Cl)c3)Oc3cc2cc(c3O[C@@H]2O[C@H](CO)[C@@H](O)[C@H](O)[C@H]2O[C@H]2C[C@](C)(N)[C@H](O)[C@H](C)O2)Oc2ccc(cc2Cl)[C@H]1O` [VANCOMYCIN], the values for the log10CFU/g in the data set on Staphylococcus aureus [9], with Staphylococcus aureus [10] and with Staphylococcus aureus [11] were 3.3, 5.9 and 3.1, respectively. Further, in the data set with Oryctolagus cuniculus [12], the Cp was determined as 34000 ng/mL. Moreover, the half-life in data set [13] came to 1.33 h.
On to `CC(=O)NC[C@H]1CN(c2ccc(N3CCOCC3)c(F)c2)C(=O)O1` [LINEZOLID], for which the log10CFU/g in the data set with Staphylococcus aureus [14] turned out to be 5.9; with Staphylococcus aureus [15], 2.9; in the data set on Staphylococcus aureus [16], 2.5. In the data set on Oryctolagus cuniculus [17], this compound registered a Cp of 28200 ng/mL.

As usually defined, the MIC is the lowest concentration found to suppress growth. The low end stands for a more susceptible organism, the high end for a less susceptible organism. The term half-life denotes the time in which the quantity being followed falls by half.

The values are drawn from ChEMBL document CHEMBL1212779, “Ceftobiprole is superior to vancomycin, daptomycin, and linezolid for treatment of experimental endocarditis in rabbits caused by methicillin-resistant Staphylococcus aureus” (Antimicrob Agents Chemother, 2010).
